Laboratory results as given in ChEMBL document CHEMBL1155577, “New annonaceous acetogenins from the roots of Uvaria calamistrata” (J Nat Prod, 2000).
≈ marks a conversion by molar mass, not a printed value.

Assays:
Format in all cases: functional, cell-based
A2780 = experiment: Cytotoxicity against human A2780 cells by MTT assay
Summary of the method: (§1)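 5-day MTT test on human tumor cells (KB epidermoid, HCT-8 ileocecal carcinoma, A2780 epithelial); cell-generated MTT-formazan solubilized in dimethyl sulfoxide and read as a measure of cell growth.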

KB = experiment: Cytotoxicity against human KB cells by MTT assay; summary of the method: as §1
[1] = Cytotoxicity against HCT cells by MTT assay; settings: Homo sapiens; summary of the method: as §1

Compound	IC50 (A2780)	IC50 (KB)	IC50 [1]
CCCCCCCCCC[C@@H](O)[C@H]1CC[C@H]([C@H](O)CCCCCC(O)CCCCCCCCCCC2=C[C@H](C)OC2=O)O1 (some centres not stated) [CALAMISTRIN C]	0.00315 µg/mL (≈ 0.00517 µM)	0.0605 µg/mL (≈ 0.0994 µM)	0.00473 µg/mL (≈ 0.00777 µM)
CCCCCCCCCC[C@H](O)[C@H]1CC[C@H]([C@H](O)CCCCCC(O)CCCCCCCCCCC2=C[C@H](C)OC2=O)O1 (some centres not stated) [CALAMISTRIN D]	0.431 µg/mL (≈ 0.708 µM)	0.0273 µg/mL (≈ 0.0448 µM)	0.0732 µg/mL (≈ 0.12 µM)
CCCCCCCC[C@H](O)[C@H]1CC[C@H]([C@H]2CC[C@H]([C@H](O)CCCCCCCCCCCC(O)CCC3=C[C@H](C)OC3=O)O2)O1 (some centres not stated) [CALAMISTRIN F]	0.0366 µg/mL (≈ 0.0588 µM)	0.051 µg/mL (≈ 0.0819 µM)	0.00227 µg/mL (≈ 0.00364 µM)
CCCCCCCC[C@@H](O)[C@H]1CC[C@H]([C@H]2CC[C@H]([C@H](O)CCCCCCCCCCC[C@@H](O)CCC3=C[C@H](C)OC3=O)O2)O1 [CALAMISTRIN G]	0.00197 µg/mL (≈ 0.00316 µM)	0.02 µg/mL (≈ 0.0321 µM)	0.00331 µg/mL (≈ 0.00531 µM)
